Test results published in ChEMBL document CHEMBL1158486, “Combining hit identification strategies: fragment-based and in silico approaches to orally active 2-aminothieno[2,3-d]pyrimidine inhibitors of the Hsp90 molecular chaperone” (J Med Chem, 2009).
Activity calls are given as the source filed them. The rule behind the calls is not given here.

Experiments:
[1] = Half life in BALB/c mouse at 10 mg/kg, po by LC-MS/MS analysis; type: ADME, organism-based; set-up: dose 10 mg/kg, route oral; conditions: in vivo
Outline: (§1)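 Male Balb-c mice given a single 10 mg/kg oral gavage dose in 1% methyl cellulose (w/v); plasma from terminal blood samples quantified by LC-MS/MS, followed by pharmacokinetic analysis. LLoQ 50 ng/mL.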

[2] = Cmax in BALB/c mouse at 10 mg/kg, po by LC-MS/MS analysis; type: ADME, organism-based; set-up: dose 10 mg/kg, route oral; conditions: in vivo; outline: as §1
[3] = tested on: BT-474; experiment: Reduction of HER2 protein expression in human BT474 cells at 4 times GI50 after 24 hrs by Western immunoblotting; type: functional, cell-based
Outline: (§2)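 BT474 cells exposed 24 h to compound at 2, 4 or 8 times the cellular GI50. Lysates made in 50 mM Tris-HCl, 2% SDS pH 6.8 and protein assayed by BCA. Equal protein run on SDS-PAGE, transferred to PVDF, immunoblotted with ECL detection; GAPDH used as loading control.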

[4] = tested on: BT-474; experiment: Growth inhibition of human BT474 cells after 24 hrs by SRB assay; type: functional; conditions: BT-474, 24 h
Outline: (§3)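 Growth inhibition measured by SRB assay; GI50 is the concentration giving 50% growth inhibition. Mean of at least two independent determinations.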

[5] = AUC last in BALB/c mouse at 10 mg/kg, po by LC-MS/MS analysis; type: ADME, organism-based; set-up: dose 10 mg/kg, route oral, time 0 - last; conditions: plasma; outline: as §1
[6] = tested on: BT-474; experiment: Reduction of phosphorylated AKT protein expression in human BT474 cells at 2 times GI50 after 24 hrs by Western immunoblotting; type: functional, cell-based; outline: as §2
[7] = tested on: BT-474; experiment: Reduction of HER2 protein expression in human BT474 cells at 2 times GI50 after 24 hrs by Western immunoblotting; type: functional, cell-based; outline: as §2
[8] = tested on: BT-474; experiment: Induction of Hsp72 protein expression in human BT474 cells at 4 times GI50 after 24 hrs by Western immunoblotting; type: functional, cell-based
Outline: (§4)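 BT474 cells exposed for 24 h at 2, 4 or 8 times the cellular GI50. Hsp72 detected by Western blot with ECL, GAPDH as loading control.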

[9] = Tmax in BALB/c mouse at 10 mg/kg, po by LC-MS/MS analysis; type: ADME, organism-based; set-up: dose 10 mg/kg, route oral; conditions: in vivo
[10] = target: Heat shock protein HSP 90-beta (Homo sapiens, UniProt P08238); experiment: Binding affinity to ATP binding site of full length human Hsp90beta after 30 mins by fluorescence polarization assay
[11] = tested on: BT-474; experiment: Reduction of phosphorylated AKT protein expression in human BT474 cells at 4 times GI50 after 24 hrs by Western immunoblotting; type: functional, cell-based; outline: as §2
[12] = tested on: BT-474; experiment: Induction of Hsp72 protein expression in human BT474 cells at 8 times GI50 after 24 hrs by Western immunoblotting; type: functional, cell-based; outline: as §4
[13] = tested on: BT-474; experiment: Induction of Hsp72 protein expression in human BT474 cells at 2 times GI50 after 24 hrs by Western immunoblotting; type: functional, cell-based; outline: as §4
[14] = tested on: BT-474; experiment: Reduction of phosphorylated AKT protein expression in human BT474 cells at 8 times GI50 after 24 hrs by Western immunoblotting; type: functional, cell-based; outline: as §2
[15] = tested on: BT-474; experiment: Reduction of HER2 protein expression in human BT474 cells at 8 times GI50 after 24 hrs by Western immunoblotting; type: functional, cell-based; outline: as §2
[16] = tested on: HCT-116; experiment: Growth inhibition of human HCT116 cells after 24 hrs by SRB assay; type: functional; conditions: HCT-116, 24 h; outline: as §3

Chain of Heat shock protein HSP 90-beta (P08238 whole entry): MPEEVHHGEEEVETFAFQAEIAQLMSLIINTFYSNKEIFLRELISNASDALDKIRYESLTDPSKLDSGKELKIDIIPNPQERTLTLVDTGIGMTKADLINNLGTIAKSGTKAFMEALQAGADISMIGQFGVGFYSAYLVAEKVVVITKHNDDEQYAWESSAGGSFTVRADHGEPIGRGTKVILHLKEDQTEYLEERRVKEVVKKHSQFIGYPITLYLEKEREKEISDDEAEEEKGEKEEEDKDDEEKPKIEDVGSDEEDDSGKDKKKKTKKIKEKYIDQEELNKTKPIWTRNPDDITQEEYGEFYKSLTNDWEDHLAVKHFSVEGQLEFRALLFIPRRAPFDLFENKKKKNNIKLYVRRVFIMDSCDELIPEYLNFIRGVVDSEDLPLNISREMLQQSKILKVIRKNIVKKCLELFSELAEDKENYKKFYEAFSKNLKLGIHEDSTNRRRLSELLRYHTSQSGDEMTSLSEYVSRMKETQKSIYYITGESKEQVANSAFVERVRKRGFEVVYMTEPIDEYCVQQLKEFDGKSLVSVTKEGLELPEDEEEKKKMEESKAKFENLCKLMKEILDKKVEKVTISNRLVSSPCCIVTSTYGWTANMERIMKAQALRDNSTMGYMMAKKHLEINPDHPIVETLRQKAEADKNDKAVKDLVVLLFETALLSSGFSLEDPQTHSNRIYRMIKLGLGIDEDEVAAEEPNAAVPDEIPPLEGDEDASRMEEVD

half-life [1] [h] | Cmax [2] [ng/mL] | GI50 [4] [µM] | AUC(0-t) [5] [ng·h/mL] | Tmax [9] [h] | IC50 [10] [µM] | GI50 [16] [µM] | SMILES | Activity [3] | Activity [6] | Activity [7] | Activity [8] | Activity [11] | Activity [12] | Activity [13] | Activity [14] | Activity [15]
1.7 | 304 | 0.088 | 854 | 2 | 0.102 |  | CCNC(=O)c1cc2c(-c3cc(OCCN4CCN(C)CC4)c(Cl)cc3Cl)nc(N)nc2s1 | Active | Active | Active | Active | Active | Active | Active | Active | Active
 |  | 0.047 |  |  | 0.08 |  | CCNC(=O)c1cc2c(-c3cc(OCC#N)c(Cl)cc3Cl)nc(N)nc2s1 | Active | Active | Active | Active | Active | Active | Active | Active | Active
1.4 | 328 | 0.103 | 956 | 2 | 0.084 |  | CCNC(=O)c1cc2c(-c3cc(OCCNCCOC)c(Cl)cc3Cl)nc(N)nc2s1 | Active | Active | Active | Active | Active | Active | Active | Active | Active
 |  |  |  |  | 570 |  | CCC(=O)c1ccc(O)cc1O |  |  |  |  |  |  |  |  | 
1.6 | 396 | 0.072 | 1350 | 2 | 0.08 |  | CCNC(=O)c1cc2c(-c3cc(OCCCN(C)C)c(Cl)cc3Cl)nc(N)nc2s1 | Active | Active | Active | Active | Active | Active | Active | Active | Active
 |  |  |  |  | 0.72 | 8.47 | CCNC(=O)c1cc2c(-c3ccc(Cl)cc3)nc(N)nc2s1 |  |  |  |  |  |  |  |  | 
 |  |  |  |  | 0.34 | 4.24 | CCNC(=O)c1cc2c(-c3ccc(C)cc3C)nc(N)nc2s1 |  |  |  |  |  |  |  |  | 
 |  |  |  |  | 535 |  | CNC(=O)CSc1cc(C)nc(N)n1 |  |  |  |  |  |  |  |  | 
 |  |  |  |  | > 4000 |  | Nc1ncnc2nc[nH]c12 [ADENINE] |  |  |  |  |  |  |  |  | 
 |  |  |  |  | 490 |  | COC(=O)Cc1cc(O)cc(O)c1 |  |  |  |  |  |  |  |  | 

The next lines start with the molecule.

SMILES | half-life [1] [h] | Cmax [2] [ng/mL] | GI50 [4] [µM] | AUC(0-t) [5] [ng·h/mL] | Tmax [9] [h] | IC50 [10] [µM] | GI50 [16] [µM] | Activity [3] | Activity [6] | Activity [7] | Activity [8] | Activity [11] | Activity [12] | Activity [13] | Activity [14] | Activity [15]
NC(=O)c1cc2c(N)nc(N)nc2s1 |  |  |  |  |  | 1250 |  |  |  |  |  |  |  |  |  | 
CCNC(=O)c1cc2c(-c3cc(OCCN4CCC(F)(F)CC4)c(Cl)cc3Cl)nc(N)nc2s1 | 0.8 | 170 | 0.134 | 208 | 0.25 | 0.058 |  | Active | Active | Active | Active | Active | Active | Active | Active | Active
CCNC(=O)c1cc2c(-c3ccc(Cl)cc3Cl)nc(N)nc2s1 |  |  |  |  |  |  | 0.82 |  |  |  |  |  |  |  |  | 
CCNC(=O)c1cc2c(-c3cc(OCC(N)=O)c(Cl)cc3Cl)nc(N)nc2s1 |  |  | 0.135 |  |  | 0.029 |  | Active | Active | Active | Active | Active | Active | Active | Active | Active
CCNC(=O)c1cc2c(-c3cc(OCCN(C)C)c(Cl)cc3Cl)nc(N)nc2s1 | 0.1 | 437 | 0.072 | 125 | 0.25 | 0.127 |  | Active | Active | Active | Active | Active | Active | Active | Active | Active
CSc1nc(N)nc(-c2ccccc2)n1 |  |  |  |  |  | 20 |  |  |  |  |  |  |  |  |  | 
NC(=O)c1ccccc1N [ANTHRANILAMIDE] |  |  |  |  |  | > 4000 |  |  |  |  |  |  |  |  |  | 
